# Laboratory results: ChEMBL document CHEMBL1140196, “Synthesis and biological activities of some new fluorinated coumarins and 1-aza coumarins” (Eur J Med Chem, 2008)
# Assays:
# Bacillus [1] = assay: Antibacterial activity against […] at 25 ug/mL after 48 hrs by cup-plate method; format: functional; settings: for zone of inhibition at 25 µg/mL: read-out: IZ
# Aspergillus niger [2] = assay: Antifungal activity against Aspergillus niger at 100 ug/mL after 48 hrs by cup-plate method; format: functional
# Aspergillus niger [3] = assay: Antifungal activity against Aspergillus niger at 25 ug/mL after 48 hrs by cup-plate method; format: functional; settings: for zone of inhibition at 25 µg/mL: read-out: IZ
# Macrophomina phaseolina [4] = assay: Antifungal activity against Rhizoctonia bataticola at 50 ug/mL after 48 hrs by cup-plate method; format: functional
# Macrophomina phaseolina [5] = assay: Antifungal activity against Rhizoctonia bataticola at 25 ug/mL after 48 hrs by cup-plate method; format: functional
# Mus musculus = assay: Analgesic activity in albino mouse assessed as inhibition of acetic acid-induced writhing at 10 mg/kg, po; format: functional
# Method in brief: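 Acetic acid writhing test: 0.6% acetic acid at 0.1 ml/10 g given intraperitoneally to albino mice of both sexes (18–22 g). Compounds given orally at 10 mg/kg as a suspension in 5% carboxymethyl cellulose. Indomethacin 10 mg/kg was the reference under the same conditions.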
# Bacillus [6] = assay: Antibacterial activity against […] at 100 ug/mL after 48 hrs by cup-plate method; format: functional
# Rattus norvegicus [7] = assay: Antiinflammatory activity in Wistar rat assessed as inhibition of formalin-induced paw oedema volume at 100 mg/kg, po administered 30 mins before formalin challenge after 4 hrs relative to control; format: functional
# Method in brief: (§1)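 Oral dosing at 100 mg/kg as a 2% CMC suspension, 30 min before injecting 3.5% formalin into the paw. Groups of six Wistar rats of either sex. Paw volume read by mercury-displacement plethysmograph at 0 h (right after formalin) and at 1, 2, 3, 4 and 5 h. Percent inhibition versus plain 2% CMC controls; SEM reported.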
# Bacillus [8] = assay: Antibacterial activity against […] at 50 ug/mL after 48 hrs by cup-plate method; format: functional
# Escherichia coli [9] = assay: Antibacterial activity against Escherichia coli at 100 ug/mL after 48 hrs by cup-plate method; format: functional
# Rattus norvegicus [10] = assay: Gastrointestinal toxicity in Wistar rat assessed as ulcerogenic effect at 400 mg/kg, po administered twice at 2 hrs interval after 4 hrs; format: organism-based; set-up: dose 400 mg/kg, route oral; settings: in vivo
# Method in brief: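 Male Wistar rats fasted 36 h, then given 400 mg/kg orally twice, 2 h apart. Animals killed 4 h later and the stomach examined for lesions; ulcer index recorded.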
# Rattus norvegicus [11] = assay: Antiinflammatory activity in Wistar rat assessed as inhibition of formalin-induced paw oedema volume at 100 mg/kg, po administered 30 mins before formalin challenge after 1 hr relative to control; format: functional; method in brief: as §1
# [12] = Acute toxicity in ip dosed albino mouse after 24 hrs; format: organism-based; settings: in vivo
# Method in brief: (§2)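 Groups of six albino mice (20–25 g), fasted overnight, dosed once orally or intraperitoneally at 100 to 1000 mg kg^-1 body weight. Observed for 24 h for mortality and signs of acute toxicity (altered motor activity, tremors, convulsion, sedation, lacrimation). LD50 cut-off set at the highest dose tested, 1000 mg kg^-1.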
# Escherichia coli [13] = assay: Antibacterial activity against Escherichia coli at 50 ug/mL after 48 hrs by cup-plate method; format: functional
# [14] = Acute toxicity in po dosed albino mouse after 24 hrs; format: organism-based; settings: in vivo; method in brief: as §2
# Aspergillus niger [15] = assay: Antifungal activity against Aspergillus niger at 50 ug/mL after 48 hrs by cup-plate method; format: functional
# Macrophomina phaseolina [16] = assay: Antifungal activity against Rhizoctonia bataticola at 100 ug/mL after 48 hrs by cup-plate method; format: functional
# Rattus norvegicus [17] = assay: Antiinflammatory activity in Wistar rat assessed as inhibition of formalin-induced paw oedema volume at 100 mg/kg, po administered 30 mins before formalin challenge after 3 hrs relative to control; format: functional; method in brief: as §1
# Rattus norvegicus [18] = assay: Antiinflammatory activity in Wistar rat assessed as inhibition of formalin-induced paw oedema volume at 100 mg/kg, po administered 30 mins before formalin challenge after 2 hrs relative to control; format: functional; method in brief: as §1
# Rattus norvegicus [19] = assay: Antiinflammatory activity in Wistar rat assessed as inhibition of formalin-induced paw oedema volume at 100 mg/kg, po administered 30 mins before formalin challenge after 5 hrs relative to control; format: functional; method in brief: as §1
# Escherichia coli [20] = assay: Antibacterial activity against Escherichia coli at 25 ug/mL after 48 hrs by cup-plate method; format: functional; settings: for zone of inhibition at 25 µg/mL: read-out: IZ
SMILES,inhibition at 25 µg/mL (Bacillus [1]) [%],inhibition at 100 µg/mL (Aspergillus niger [2]) [%],inhibition at 25 µg/mL (Aspergillus niger [3]) [%],inhibition at 50 µg/mL (Macrophomina phaseolina [4]) [%],inhibition at 25 µg/mL (Macrophomina phaseolina [5]) [%],inhibition in vivo at 10 mg/kg (Mus musculus) [%],inhibition at 100 µg/mL (Bacillus [6]) [%],inhibition in vivo at 100 mg/kg (Rattus norvegicus [7]) [%],inhibition at 50 µg/mL (Bacillus [8]) [%],inhibition at 100 µg/mL (Escherichia coli [9]) [%],UI (Rattus norvegicus [10]),inhibition in vivo at 100 mg/kg (Rattus norvegicus [11]) [%],LD50 at 24 h [12] [mg/kg],inhibition at 50 µg/mL (Escherichia coli [13]) [%],LD50 at 24 h [14] [mg/kg],inhibition at 50 µg/mL (Aspergillus niger [15]) [%],inhibition at 100 µg/mL (Macrophomina phaseolina [16]) [%],inhibition in vivo at 100 mg/kg (Rattus norvegicus [17]) [%],inhibition in vivo at 100 mg/kg (Rattus norvegicus [18]) [%],inhibition in vivo at 100 mg/kg (Rattus norvegicus [19]) [%],other results
O=c1cc(CNc2ccc(F)cc2)c2ccc(Cl)cc2[nH]1,27,80,41,62,48,28.6,78,57,44,73,61.42,4,> 700,54,> 1000,52,79,42,4,77,zone of inhibition at 25 µg/mL (Bacillus [1]): 58 mm; zone of inhibition at 25 µg/mL (Aspergillus niger [3]): 78 mm; inhibition at 25 µg/mL (Escherichia coli [20]): 32%; zone of inhibition at 25 µg/mL (Escherichia coli [20]): 68 mm
O=c1cc(COc2ccc(F)cc2)c2cc(Cl)ccc2o1,64,89,61,74,65,56.2,97,71,71,94,66.66,39,> 700,60,> 1000,71,89,58,38,80,inhibition at 25 µg/mL (Escherichia coli [20]): 51%; zone of inhibition at 25 µg/mL (Escherichia coli [20]): 92 mm
Cc1ccc2c(CNc3ccc(F)cc3)cc(=O)oc2c1,28,67,14,49,26,3.96,74,67,55,73,64.93,62,> 800,46,> 1000,33,70,54,37,83,zone of inhibition at 25 µg/mL (Bacillus [1]): 60 mm; zone of inhibition at 25 µg/mL (Aspergillus niger [3]): 40 mm; inhibition at 25 µg/mL (Escherichia coli [20]): 27%; zone of inhibition at 25 µg/mL (Escherichia coli [20]): 58 mm
